# Assay results as given in ChEMBL document CHEMBL1126882, “Orally active central dopamine and serotonin receptor ligands: 5-, 6-, 7-, and 8-[[trifluoromethyl)sulfonyl]oxy]-2-(di-n-propylamino)tetralins and the formation of active metabolites in vivo” (J Med Chem, 1993).
# pKi: −log10 of the molar value. Active and inactive are the calls of the source. The calls are words filed in the database; no cut-off is given here.
# What was measured:
# Rattus norvegicus [1] = assay: Effective dose for half-maximal decrease in the accumulation of 5-hydroxytryptophan (5-HTP) in reserpinized rat brain hemispheral area by sc administration; Inactive; assay type: functional, organism-based
# Procedure, shortened: (§1)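 Male Sprague-Dawley rats (200-300 g) got reserpine 5 mg/kg sc 18 h before. The test drug (saline) was given sc or po (po rats fasted 18 h), with NSD 1015, 30 min before decapitation. DOPA and 5-HTP in limbic, striatal and hemispheral tissue were measured by HPLC-ED. ED50 (half-maximal decrease) was taken from 4-6-dose curves, with deviation estimated graphically from SEM.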
# [2] = biological target: T1, 5-hydroxytryptamine receptor 1A (Rattus norvegicus, UniProt P19327); assay: Binding affinity against 5-hydroxytryptamine 1A receptor in homogenated rat brain tissue, using by [3H]8-OH-DPAT as radioligand; assay type: tissue-based
# T1 sequence (P19327 whole entry): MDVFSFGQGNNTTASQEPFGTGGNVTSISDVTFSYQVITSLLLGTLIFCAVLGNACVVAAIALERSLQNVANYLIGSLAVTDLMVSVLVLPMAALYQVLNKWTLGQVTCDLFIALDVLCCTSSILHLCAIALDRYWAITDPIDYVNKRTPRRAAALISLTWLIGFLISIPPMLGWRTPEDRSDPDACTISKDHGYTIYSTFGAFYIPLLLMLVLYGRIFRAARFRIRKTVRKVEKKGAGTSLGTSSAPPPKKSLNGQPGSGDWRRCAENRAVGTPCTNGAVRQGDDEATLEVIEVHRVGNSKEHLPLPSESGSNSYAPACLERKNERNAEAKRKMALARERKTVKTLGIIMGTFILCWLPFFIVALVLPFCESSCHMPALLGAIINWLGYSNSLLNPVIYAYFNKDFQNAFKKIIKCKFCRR
# Procedure, shortened: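 Rat brain homogenate was washed and preincubated in 50 mM Tris (pH 8.0) containing NaCl, CaCl2 and MgCl2, plus 10 μM pargyline. Nonspecific binding was defined with 10 μM 5-HT. Six drug concentrations (10⁻⁴-10⁻⁹ M) were tested, triplicate or single run. IC50 came from a semilog plot with linear regression.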
# Rattus norvegicus [3] = species: Rattus norvegicus; assay: DA agonist induced behavior was charecterised by increased locomotion, sniffing and licking.+ indicates low intensity of behavioral effect; assay type: functional, organism-based
# Procedure, shortened: (§2)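 Male Sprague-Dawley rats (200-300 g) given reserpine 5 mg/kg sc in the neck 18 h before testing. The test compound, in 0.9% saline, was given sc in the neck (n = 4-5). Rats were placed singly in photocell motility meters right after dosing. Counts were recorded over 30 min, alongside gross behavioural observation of 5-HT and DA signs. Statistics: ANOVA with Fischer's PLSD versus reserpine controls.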
# Rattus norvegicus [4] = assay: Effective dose for half-maximal decrease in the accumulation of 5-hydroxytryptophan (5-HTP) in reserpinized rat brain limbic area by sc administration; Inactive; assay type: functional, organism-based; procedure, shortened: as §1
# Rattus norvegicus [5] = assay: Effective dose for half-maximal decrease in the accumulation of 5-hydroxytryptophan (5-HTP) in reserpinized rat brain striatal area by sc administration; Inactive; assay type: functional, organism-based; procedure, shortened: as §1
# Rattus norvegicus [6] = assay: post-synaptic agonistic effects by increase in locomotor activity at the dose of 2.2 umol/kg, sc in reserpinized rat; assay type: functional
# [7] = Effective dose for half-maximal decrease in the accumulation of 5-hydroxytryptophan (5-HTP) in reserpinized rat brain hemispheral area by po administration; assay type: functional; procedure, shortened: as §1
# [8] = Effective dose for half-maximal decrease in the accumulation of 5-hydroxytryptophan (5-HTP) in reserpinized rat brain limbic area by po administration; assay type: functional; procedure, shortened: as §1
# [9] = biological target: T2, Dopamine receptor (Rattus norvegicus) (UniProt P25115+P19020+P30729+P18901+P61169); assay: Effective dose for half-maximal decrease in the accumulation of DOPA in reserpinized rat brain hemispheral area by sc administration; Inactive; assay type: functional, organism-based; procedure, shortened: as §1
# [10] = biological target: T2, Dopamine receptor (Rattus norvegicus); assay: Effective dose for half-maximal decrease in the accumulation of DOPA in reserpinized rat brain limbic area by sc administration; partial response at the highest dose tested; assay type: functional, organism-based; procedure, shortened: as §1
# [11] = Effective dose for half-maximal decrease in the accumulation of 5-hydroxytryptophan (5-HTP) in reserpinized rat brain striatal area by sc administration; assay type: functional; procedure, shortened: as §1
# [12] = biological target: T2, Dopamine receptor (Rattus norvegicus); assay: Effective dose for half-maximal decrease in the accumulation of DOPA in reserpinized rat brain hemispheral area by po administration; assay type: functional, organism-based; procedure, shortened: as §1
# [13] = biological target: T2, Dopamine receptor (Rattus norvegicus); assay: Effective dose for half-maximal decrease in the accumulation of DOPA in reserpinized rat brain striatal area by sc administration; partial response at the highest dose tested; assay type: functional, organism-based; procedure, shortened: as §1
# [14] = Effective dose for half-maximal decrease in the accumulation of 5-hydroxytryptophan (5-HTP) in reserpinized rat brain hemispheral area by sc administration; assay type: functional; procedure, shortened: as §1
# D(2) dopamine receptor [15] = biological target: T3, D(2) dopamine receptor (Rattus norvegicus, UniProt P61169); assay: Binding affinity against dopamine receptor D2 in rat brain tissue using [3H]spiperone; assay type: tissue-based
# T3 sequence (P61169 whole entry): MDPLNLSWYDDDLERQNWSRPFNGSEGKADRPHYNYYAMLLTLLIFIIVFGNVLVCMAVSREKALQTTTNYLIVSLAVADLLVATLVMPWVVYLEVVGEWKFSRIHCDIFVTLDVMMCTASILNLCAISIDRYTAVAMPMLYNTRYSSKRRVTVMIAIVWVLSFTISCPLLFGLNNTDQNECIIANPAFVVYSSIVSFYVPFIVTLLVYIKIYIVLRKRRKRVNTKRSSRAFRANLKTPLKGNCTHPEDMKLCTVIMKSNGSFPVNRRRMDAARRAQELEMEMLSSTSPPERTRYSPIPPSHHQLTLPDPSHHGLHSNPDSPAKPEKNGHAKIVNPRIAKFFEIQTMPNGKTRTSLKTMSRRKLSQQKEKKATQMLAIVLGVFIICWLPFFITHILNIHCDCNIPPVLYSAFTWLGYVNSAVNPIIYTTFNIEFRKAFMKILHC
# Procedure, shortened: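 Rat striatal membranes were prepared in 50 mM potassium phosphate (pH 7.4). They were incubated with 0.5 nM [3H]spiperone (3 mg original tissue) for 10 min at 37 °C. Specific binding was defined with 10 μM 6,7-ADTN. Six drug concentrations (10⁻⁴-10⁻⁹ M) were tested, in triplicate or in a single experiment.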
# [16] = Effective dose for half-maximal decrease in the accumulation of 5-hydroxytryptophan (5-HTP) in reserpinized rat brain striatal area by po administration; assay type: functional; procedure, shortened: as §1
# [17] = Area under curve ratio was determined (po/iv); assay type: functional
# Procedure, shortened: (§3)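 Male Sprague-Dawley rats (300 g) with arterial catheters were dosed 24 h after surgery. Doses: 40 μmol/kg po by gavage and 5 μmol/kg iv, or 20 po and 1 iv. Po rats were fasted 18 h. Blood was sampled from 5 min to 12 h and measured by GC-MS after extraction at pH 11 against an internal standard, samples in duplicate. AUC po/iv came from n = 4 per route. Half-life was read graphically from the oral elimination phase.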
# [18] = Half-lives were estimated from the elimination phase of the blood conc-time curve after oral administration; assay type: ADME, organism-based; settings: whole blood; procedure, shortened: as §3
# [19] = biological target: T2, Dopamine receptor (Rattus norvegicus); assay: Effective dose for half-maximal decrease in the accumulation of DOPA in reserpinized rat brain limbic area by po administration; partial response at the highest dose tested; assay type: functional, organism-based; procedure, shortened: as §1
# Rattus norvegicus [20] = assay: post-synaptic agonistic effects by increase in locomotor activity at the dose of 50 umol/kg, sc in reserpinized rat (p<0.005); assay type: functional
# [21] = Effective dose for half-maximal decrease in the accumulation of 5-hydroxytryptophan (5-HTP) in reserpinized rat brain limbic area by sc administration; assay type: functional; procedure, shortened: as §1
# [22] = biological target: T2, Dopamine receptor (Rattus norvegicus); assay: Effective dose for half-maximal decrease in the accumulation of DOPA in reserpinized rat brain striatal area by po administration; partial response at the highest dose tested; assay type: functional, organism-based; procedure, shortened: as §1
# Rattus norvegicus [23] = assay: Effective dose for half-maximal decrease in the accumulation of 5-hydroxytryptophan (5-HTP) in reserpinized rat brain striatal area by sc administration; partial response at the highest dose tested; assay type: functional, organism-based; procedure, shortened: as §1
# Rattus norvegicus [24] = assay: Effective dose for half-maximal decrease in the accumulation of 5-hydroxytryptophan (5-HTP) in reserpinized rat brain limbic area by sc administration; partial response at the highest dose tested; assay type: functional, organism-based; procedure, shortened: as §1
# [25] = biological target: T2, Dopamine receptor (Rattus norvegicus); assay: Effective dose for half-maximal decrease in the accumulation of DOPA in reserpinized rat brain limbic area by sc administration; assay type: functional, organism-based; procedure, shortened: as §1
# [26] = biological target: T2, Dopamine receptor (Rattus norvegicus); assay: Effective dose for half-maximal decrease in the accumulation of DOPA in reserpinized rat brain hemispheral area by sc administration; partial response at the highest dose tested; assay type: functional, organism-based; procedure, shortened: as §1
# [27] = biological target: T2, Dopamine receptor (Rattus norvegicus); assay: Effective dose for half-maximal decrease in the accumulation of DOPA in reserpinized rat brain striatal area by sc administration; assay type: functional, organism-based; procedure, shortened: as §1
# D(2) dopamine receptor [28] = biological target: T3, D(2) dopamine receptor; assay: Binding affinity against dopamine receptor D2 in homogenated rat brain tissue, using by ([3H]N00437) as radioligand; assay type: tissue-based
# Procedure, shortened: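 Striata from male Wistar rats were washed in Tris (pH 7.5) containing EDTA, KCl and CaCl2. Tissue (1.25 mg original) was incubated with 0.2 nM [3H]-N-0437 (final) for 90 min at 25 °C, then filtered and counted by scintillation. Nonspecific binding was defined with 1 μM 6,7-ADTN. IC50 was read from a hand-fitted sigmoid curve, in triplicate.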
# Rattus norvegicus [29] = species: Rattus norvegicus; assay: 5-HT behavioral syndrome was determined by observing flat body posture and forepaw threading in rat.++ indicates […] intensity of behavioral effect; assay type: functional, organism-based; procedure, shortened: as §2
Structure (SMILES),ED50 (Rattus norvegicus [1]),pKi [2],ED50 [9],ED50 [10],ED50 [11] [µmol/kg],ED50 [13],ED50 [14] [µmol/kg],pKi (D(2) dopamine receptor [15]),Counts/30 (Rattus norvegicus [20]) [min],ED50 [21] [µmol/kg],ED50 (Rattus norvegicus [24]),ED50 [26],further results
CCCN(CCC)[C@@H]1CCc2ccc(O)cc2C1,inactive,5.49,–,–,–,–,–,–,–,–,–,–,Behavioral observation (Rattus norvegicus [3]): Partially active; ED50 (Rattus norvegicus [4]): inactive; ED50 (Rattus norvegicus [5]): inactive; Counts/30 (Rattus norvegicus [6]): 100 counts/30 min
CCCN(CCC)C1CCc2cccc(OS(=O)(=O)C(F)(F)F)c2C1 (stereo not given),–,8.02,inactive,Weak activity,15,Weak activity,10,6.17,110,5.9,–,–,ED50 [7]: 1.2 µmol/kg; ED50 [8]: 1.2 µmol/kg; Behavioral syndrome (Rattus norvegicus [3]): Partially active; ED50 [12]: 30 µmol/kg; ED50 [16]: 1.5 µmol/kg; Ratio [17]: 11.2; half-life [18]: 1.5 h; ED50 [19]: Weak activity; ED50 [22]: Weak activity
CCCN(CCC)C1CCc2ccc(OC)cc2C1 (stereo not given),inactive,–,inactive,Weak activity,–,Weak activity,–,–,–,–,Weak activity,–,ED50 (Rattus norvegicus [23]): Weak activity
CCCN(CCC)C1CCc2ccc(OS(=O)(=O)C(F)(F)F)cc2C1 (stereo not given),–,6.44,–,–,34,–,27,5.89,170,–,Weak activity,Weak activity,ED50 [25]: 1.6 µmol/kg; ED50 [27]: 0.4 µmol/kg; pKi (D(2) dopamine receptor [28]): 6.82
CCCNC1CCc2cccc(OS(=O)(=O)C(F)(F)F)c2C1 (stereo not given),–,8.42,–,Weak activity,0.8,Weak activity,1.1,5.87,120,1.2,–,Weak activity,Behavioral syndrome (Rattus norvegicus [29]): Active
